# Screens (PubChem)
# EphB4 ephrin blk: EphB4-ephrin-B2 interaction antagonism. P54760. EphB4 LBD / TNYL-RAW-Alexa532 peptide, fluorescence polarization. inhibition, % at 7 µM. actives 0.15% (n = 97,000). AID 720;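 active = inhibition above the screen-wide mean inhibition plus 3 SD, cut at about 15% in these data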
# GALR2 blocker: blocks the human galanin receptor 2; O43603; GALR2-expressing cells, antagonist mode; inhibition, % at 4 µM; actives 0.39% (n = 140,000); AID 828;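 also: cells stimulated with galanin 1-16 at roughly its EC80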
# HIV Rev-RRE inh: inhibitors of HIV-1 Rev-RRE RNA interaction. P05866. Rev peptide-RRE RNA binding, FRET. inhibition, % at 8 µM. actives 0.79% (n = 97,000). AID 704;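 active = inhibition above the screen-wide mean plus 3 SD, cut at about 35% in these data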
# Target sequence (P05866 whole entry, looked up): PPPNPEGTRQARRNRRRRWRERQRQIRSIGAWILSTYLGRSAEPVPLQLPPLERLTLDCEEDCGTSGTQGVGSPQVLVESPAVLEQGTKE
#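 Assay system: Rev peptide and RRE RNA, both fluorescently labelled; times: 5 min preincubation and 15 min binding, 25 °C; detection: FRET, ex 480 nm, em 540 and 671 nm; read-out basis: % inhibition from 671/540 nm acceptor-to-donor ratio, scaled between controls; benchmarks: DMSO low control, neomycin B high control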
# S1P2 antag: blocks the human S1P2 receptor; cell-based S1P2 antagonist assay, inhibition at 5 uM; inhibition, % at 5 µM; actives 0.21% (n = 97,000); AID 736; in the data active = inhibition above about 45%;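 also: CRE beta-lactamase reporter cells expressing human S1P2 stimulated with S1P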
# Target sequence (O95136 whole entry, looked up): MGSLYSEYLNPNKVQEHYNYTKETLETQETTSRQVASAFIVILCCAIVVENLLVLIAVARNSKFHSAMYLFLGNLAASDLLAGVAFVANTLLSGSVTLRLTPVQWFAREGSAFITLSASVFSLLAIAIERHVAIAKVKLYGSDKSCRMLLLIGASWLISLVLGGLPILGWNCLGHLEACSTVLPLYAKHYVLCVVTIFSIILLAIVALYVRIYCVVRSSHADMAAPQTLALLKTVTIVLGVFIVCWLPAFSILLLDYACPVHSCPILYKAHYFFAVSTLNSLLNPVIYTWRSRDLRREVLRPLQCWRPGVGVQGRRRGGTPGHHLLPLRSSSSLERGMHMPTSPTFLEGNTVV
# S1P2 ag: S1P2 (human) receptor agonism; S1P2-expressing cell line, agonist reporter read-out; actives 0.46% (n = 97,000); O95136; activation, % at 4.5 µM; in the data active = activation above about 16%
# GALR2 ag: activates the human galanin receptor 2; GALR2-expressing cells, agonist activation read-out; activation, % (test concentration not listed); actives 0.48% (n = 140,000); AID 803; in the data active = activation above about 5%, passing the limit was not always enough
# GALR2 ant conf: GALR2 (human) antagonism confirmed | shares compounds with GALR2 blocker | actives 60% (n = 480) | GALR2-expressing cells, antagonist mode, inhibition | inhibition, % at 4 µM;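 also: cells stimulated with galanin at about its EC80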
# BLA inhib ctr: counter-screen for GALR2 antagonists: beta-lactamase reporter inhibitors; actives 36% (n = 480); AID 867; inhibition, % at 4.2 µM; shares compounds with GALR2 blocker; CHO NFAT-BLA reporter, beta-lactamase FRET, thapsigargin-stimulated;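 active = inhibition above the mean inhibition across tested compounds plus 3 SD, cut at about 27% in these data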
# Numbers stand for hits; – = inactive; · = not tested or not shown. An excerpt weighted towards active compounds, which were near 1.8% of everything screened. Rule as the data show it, unless noted: active = inhibition above about 27%; inactive = the rest.
SMILES,EphB4 ephrin blk,GALR2 blocker,HIV Rev-RRE inh,S1P2 antag,S1P2 ag,GALR2 ag,GALR2 ant conf,BLA inhib ctr
O=c1cc(-c2cccs2)oc2ccc(Cl)cc12,–,–,–,–,–,–,·,·
COc1ccc(Cl)cc1N(CC(=O)NC(C)(C)C)S(=O)(=O)c1ccc(C)c([N+](=O)[O-])c1,·,–,·,·,·,–,·,·
C=CCN1C(=O)N/C(=C/c2ccc(N3CCOCC3)o2)C1=O,·,38,·,·,·,–,–,–
CC(NC(=O)/C(C#N)=C1\N=C(NC(=O)c2cccs2)c2ccccc21)c1ccccc1 (centres undefined),·,–,·,·,·,–,·,·
COc1ccc(-c2ccc3c(N)c(C(=O)c4cccc(OC)c4)sc3n2)cc1,–,29,55,–,–,–,–,–
CC(NC(=O)Cn1ncc(Cl)c(Cl)c1=O)C12CC3CC(CC(C3)C1)C2 (centres undefined),·,57,·,·,·,–,72,74
O=C1C=C(NC2=CC3OC(c4ccccc4)OCC3OC2=O)CCC1 (centres undefined),·,70,·,·,·,–,84,74
Cc1cc(C)n(CC(=O)N/N=C/c2ccccn2)n1,·,–,·,·,·,–,·,·
O=C(CCc1[nH]c2ccccc2c1Sc1ccccc1)NCCO,·,–,·,·,·,–,·,·
CCOC(=O)C(=CNc1ccc(NC2=NCC(C)S2)cc1)C(=O)OCC (centres undefined),·,33,·,·,·,–,45,37
COc1ccc(-c2nnc(SCc3nc4ccccc4s3)n2C(C)C)cc1,–,29,–,–,–,–,–,–
O=C(COC(=O)CCC(=O)c1cccs1)Nc1cc(S(=O)(=O)N2CCOCC2)ccc1Cl,–,–,–,–,–,–,·,·
COc1cccc(/C=N/NC(=O)c2cc(-c3cccn3C)n[nH]2)c1O,·,28,·,·,·,–,27,–
Cc1csc(Sc2ccc([N+](=O)[O-])cc2C(=O)OCC(=O)NC(=O)NC(C)(C)C)n1,–,–,–,–,–,–,·,·
CN(c1ccccc1)S(=O)(=O)c1cccc(NC(=O)CSc2ncc(C(F)(F)F)cc2Cl)c1,·,–,·,·,·,–,·,·
OCc1cn(-c2ccccc2)nc1-c1ccco1,–,–,–,–,–,–,·,·
CC(C)NC(=O)CSc1nncn1-c1ccccc1,·,27,·,·,·,–,–,–
COc1ccc(Cl)cc1NC(=O)C1CCCN(S(=O)(=O)c2cccc3nonc23)C1 (centres undefined),–,31,–,–,–,–,–,–
COc1cc(/C=C(/C(=O)c2cccs2)c2nc3ccccc3[nH]2)cc(OC)c1O,–,32,–,–,–,–,31,34
Cc1cccnc1Nc1nc(-c2ccccn2)cs1,–,27,–,–,–,–,51,31
COc1cccc(COc2cc3ccccc3nc2C)c1,–,40,–,57,–,–,37,–
CC1CCCCC1NC(=O)COC(=O)c1c2c(nc3ccccc13)/C(=C/c1ccco1)CC2 (centres undefined),·,60,·,·,·,–,37,48
Cc1ccc(NC(=O)/C(Cl)=C/c2ccccc2)cc1C,·,–,·,·,·,–,·,·
Cc1nc2ccc(NS(=O)(=O)c3ccc4c(c3)OCCO4)cc2s1,–,34,–,–,–,–,–,–
CCOC(=O)c1c(C)nc2sc(C(=O)Nc3ccc(C(C)=O)cc3)c(N)c2c1-c1ccc(OC)cc1,–,30,–,–,–,–,–,38
SMILES,EphB4 ephrin blk,GALR2 blocker,HIV Rev-RRE inh,S1P2 antag,S1P2 ag,GALR2 ag,GALR2 ant conf,BLA inhib ctr
O=c1c(O)c(-c2cccs2)oc2ccccc12,–,29,42,–,–,–,31,37
O=C(c1ccc2c(c1)OCO2)N(Cc1ccco1)C1(C(=O)NC2CCCCC2)CCCCC1,–,–,–,–,–,–,·,·
COc1cccc(Cn2c(NCc3ccco3)nc3c2c(=O)n(C)c(=O)n3C)c1,·,28,·,·,·,–,–,–
O=C(Nc1cccc(S(=O)(=O)N2CCCC2)c1)c1ccc2c(=O)n3c(nc2c1)CCCCC3,·,34,·,·,·,–,–,–
CCn1c2ccc(C)cc2c2nc3cc(C(=O)O)ccc3nc21,·,28,·,·,·,–,34,–
Cc1nc2ccc(-c3nc4ccccc4o3)cc2[nH]1,–,–,–,–,–,–,·,·
O=C(COC(=O)c1ccccc1C(=O)c1ccc(Cl)c([N+](=O)[O-])c1)NC1CCCCCC1,–,31,–,59,–,–,64,52
Cc1csc(NC(=O)CSc2nnc(-c3cc(C)on3)o2)n1,·,–,·,·,·,–,·,·
COC(=O)C1=C(C)Nc2nnnn2C1c1ccccc1Cl (centres undefined),–,–,–,–,–,–,·,·
O=C1N/C(=C/c2ccc(N3CCOCC3)cc2)C(=O)N1Cc1ccc(F)cc1,–,–,–,–,–,–,·,·
CCC1=Nc2cc(C(=O)NCc3ccco3)ccc2Sc2ccc(C)cc21,·,31,·,·,·,–,–,–
CC1CC(c2ccccc2)n2nc(N3C(=O)c4ccccc4C3=O)nc2N1 (centres undefined),–,–,–,–,–,–,·,·
Cc1nnc(N2C(=O)C(O)=C(C(=O)c3ccco3)C2c2ccc(C(C)C)cc2)s1 (centres undefined),·,–,·,·,·,–,·,·
O=C1C2C3C=CC(C3)C2C(=O)N1/N=C/c1cn(Cc2ccccc2)c2ccccc12 (centres undefined),–,–,–,–,–,–,·,·
COc1ccc(/C=C\C(=O)c2c(O)ccc3c(C)cc(=O)oc23)cc1OC,–,–,–,–,–,–,·,·
CCCCN1C(=O)/C(=C/C=C2/CC(C)(C)CN2C)SC1=S,·,–,·,·,·,–,·,·
O=C(Nc1ccc([N+](=O)[O-])cc1)Nc1nc(-c2ccc(Cl)s2)cs1,·,32,·,·,·,–,38,–
O=C1N/C(=C/c2ccc(N3CCOCC3)o2)C(=O)N1c1ccccc1,·,55,·,·,·,–,–,–
Cc1[nH]c2ccccc2c1/C=N/NC(=O)c1cc(-c2cccs2)[nH]n1,·,28,·,·,·,–,–,–
CN(C)CCCN1C(=O)c2cccc3c([N+](=O)[O-])ccc(c23)C1=O,·,56,·,·,·,–,48,31
COc1ccccc1C1C=C(c2ccc(Cl)cc2)Nc2nc(N3C(=O)CCC3=O)nn21 (centres undefined),–,–,–,–,–,–,·,·
c1cncc(CNc2ccc3c(c2)OCO3)c1,–,–,–,–,–,–,·,·
Cc1nn(Cc2c(Cl)cccc2Cl)c(Cl)c1/C=N/NC(=O)c1cccnc1,·,–,·,·,·,–,·,·
COc1ccc(NC(=O)NS(=O)(=O)c2ccc(C)cc2)c(OC)c1,–,–,–,–,–,–,·,·
COc1ccc(Nc2nc(N3CCCC3)c3ccccc3n2)cc1,·,30,·,·,·,–,36,–
Cc1occc1C(=O)NN1C(=O)C2C3CCC(O3)C2C1=O (centres undefined),·,–,·,·,·,–,·,·
O=c1c(Cl)c(NCCCO)cnn1-c1nc2ccccc2[nH]1,–,36,–,–,–,–,42,37
